# Results from ChEMBL document CHEMBL5724801, “EUbOPEN Chemogenomics Library - Multiplex” (2024).
# Where “and” joins values, the source holds several entries; their conditions need not be identical. Equal entries are not always repeated.
# Tested on: U2OS
# Test: Multiplex assay against U2OS
# Assay type: toxicity, cell-based
# Conditions: human
# Outline: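 On a CQ1 microscope at 37°C and 5% CO2, live cells were imaged after compound addition. They had been stained at seeding with Hoechst33342, BioTracker Green Microtubule Cytoskeleton Dye, MitoTracker Red and Annexin V Alexa Fluor 680. CellPathfinder machine-learning gating assigned cells to Hoechst high-intensity objects or normal cells, normal cells to healthy, pyknosed or fragmented nuclei, and pyknosed cells to mitotic or apoptotic. Tubulin, mitochondrial-mass and membrane-permeability phenotypes are per cents of healthy-nucleus cells.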
# [1] = 12 h, 1 µM, compound concentration 1 uM
# [2] = 12 h, 10 µM, compound concentration 10 uM
# [3] = 24 h, 1 µM, compound concentration 1 uM
# [4] = 24 h, 10 µM, compound concentration 10 uM
# [5] = 48 h, 1 µM, compound concentration 1 uM
# [6] = 48 h, 10 µM, compound concentration 10 uM
smiles,measurement,setting,value
Cl.NCCc1ccc(O)c(O)c1 [DOPAMINE HYDROCHLORIDE],Population Apoptotic (%),[1],100% and 83%
same,Population Fragmented Nuclei (%),[1],23% and 15%
same,Population Healthy Nuclei (%),[1],67% and 72%
same,Population Hoechst High Intensity Objects (%),[1],3% and 1%
same,Population Membrane Permeable-Phenotype (%),[1],5% and 8%
same,Population Mitochondria Different-Phenotype (%),[1],1% and 2%
same,Population Mitotic Cells (%),[1],0% and 16%
same,Population Normal (%),[1],96% and 98%
same,Population Pyknosed Nuclei (%),[1],9% and 11%
same,Population Tubulin-Different-Phenotype (%),[1],2% and 5%
same,Total Cell Count,[1],237 and 104
same,Population Apoptotic (%),[2],80% and 75%
same,Population Fragmented Nuclei (%),[2],21% and 18%
same,Population Healthy Nuclei (%),[2],65% and 76%
same,Population Hoechst High Intensity Objects (%),[2],3% and 0%
same,Population Membrane Permeable-Phenotype (%),[2],2% and 4%
same,Population Mitochondria Different-Phenotype (%),[2],1%
same,Population Mitotic Cells (%),[2],20% and 25%
same,Population Normal (%),[2],96% and 100%
same,Population Pyknosed Nuclei (%),[2],12% and 4%
same,Population Tubulin-Different-Phenotype (%),[2],1%
same,Total Cell Count,[2],204 and 95
same,Population Apoptotic (%),[3],90% and 80%
same,Population Fragmented Nuclei (%),[3],18% and 14%
same,Population Healthy Nuclei (%),[3],69% and 77%
same,Population Hoechst High Intensity Objects (%),[3],4% and 1%
same,Population Membrane Permeable-Phenotype (%),[3],7% and 4%
same,Population Mitochondria Different-Phenotype (%),[3],2% and 1%
same,Population Mitotic Cells (%),[3],10% and 20%
same,Population Normal (%),[3],95% and 98%
same,Population Pyknosed Nuclei (%),[3],11% and 7%
same,Population Tubulin-Different-Phenotype (%),[3],5% and 2%
same,Total Cell Count,[3],263 and 132
same,Population Apoptotic (%),[4],92% and 87%
same,Population Fragmented Nuclei (%),[4],18% and 15%
same,Population Healthy Nuclei (%),[4],70% and 77%
same,Population Hoechst High Intensity Objects (%),[4],2% and 0%
same,Population Membrane Permeable-Phenotype (%),[4],4% and 1%
same,Population Mitochondria Different-Phenotype (%),[4],0%
same,Population Mitotic Cells (%),[4],8% and 12%
same,Population Normal (%),[4],97% and 99%
same,Population Pyknosed Nuclei (%),[4],10% and 7%
same,Population Tubulin-Different-Phenotype (%),[4],1%
same,Total Cell Count,[4],245 and 111
same,Population Apoptotic (%),[5],90% and 89%
same,Population Fragmented Nuclei (%),[5],17% and 14%
same,Population Healthy Nuclei (%),[5],70% and 73%
same,Population Hoechst High Intensity Objects (%),[5],2%
same,Population Membrane Permeable-Phenotype (%),[5],5% and 7%
same,Population Mitochondria Different-Phenotype (%),[5],3% and 4%
same,Population Mitotic Cells (%),[5],9% and 10%
same,Population Normal (%),[5],97%
same,Population Pyknosed Nuclei (%),[5],11%
same,Population Tubulin-Different-Phenotype (%),[5],4% and 3%
same,Total Cell Count,[5],363 and 172
same,Population Apoptotic (%),[6],85% and 100%
same,Population Fragmented Nuclei (%),[6],18% and 14%
same,Population Healthy Nuclei (%),[6],66% and 76%
same,Population Hoechst High Intensity Objects (%),[6],2% and 1%
same,Population Membrane Permeable-Phenotype (%),[6],7% and 2%
same,Population Mitochondria Different-Phenotype (%),[6],3% and 2%
same,Population Mitotic Cells (%),[6],14% and 0%
same,Population Normal (%),[6],97% and 98%
same,Population Pyknosed Nuclei (%),[6],14% and 8%
same,Population Tubulin-Different-Phenotype (%),[6],5% and 2%
same,Total Cell Count,[6],338 and 179
CNC[C@H](O)c1ccc(O)c(O)c1 [EPINEPHRINE],Population Apoptotic (%),[1],88% and 80%
same,Population Fragmented Nuclei (%),[1],35% and 17%
same,Population Healthy Nuclei (%),[1],56% and 77%
same,Population Hoechst High Intensity Objects (%),[1],2% and 0%
same,Population Membrane Permeable-Phenotype (%),[1],5% and 7%
same,Population Mitochondria Different-Phenotype (%),[1],1% and 2%
same,Population Mitotic Cells (%),[1],11% and 20%
same,Population Normal (%),[1],97% and 100%
same,Population Pyknosed Nuclei (%),[1],7% and 5%
same,Population Tubulin-Different-Phenotype (%),[1],2% and 4%
same,Total Cell Count,[1],229 and 92
same,Population Apoptotic (%),[2],92% and 86%
same,Population Fragmented Nuclei (%),[2],41% and 33%
same,Population Healthy Nuclei (%),[2],45% and 50%
same,Population Hoechst High Intensity Objects (%),[2],6% and 9%
same,Population Membrane Permeable-Phenotype (%),[2],7% and 6%
same,Population Mitochondria Different-Phenotype (%),[2],1% and 2%
same,Population Mitotic Cells (%),[2],8% and 13%
same,Population Normal (%),[2],93% and 90%
same,Population Pyknosed Nuclei (%),[2],13% and 15%
same,Population Tubulin-Different-Phenotype (%),[2],4% and 6%
same,Total Cell Count,[2],199 and 105
same,Population Apoptotic (%),[3],84% and 75%
same,Population Fragmented Nuclei (%),[3],28% and 19%
same,Population Healthy Nuclei (%),[3],64% and 68%
same,Population Hoechst High Intensity Objects (%),[3],2%
same,Population Membrane Permeable-Phenotype (%),[3],6% and 7%
same,Population Mitochondria Different-Phenotype (%),[3],1% and 5%
same,Population Mitotic Cells (%),[3],15% and 25%
same,Population Normal (%),[3],97%
same,Population Pyknosed Nuclei (%),[3],7% and 11%
same,Population Tubulin-Different-Phenotype (%),[3],2% and 1%
same,Total Cell Count,[3],278 and 105
same,Population Apoptotic (%),[4],94% and 100%
same,Population Fragmented Nuclei (%),[4],39% and 31%
same,Population Healthy Nuclei (%),[4],50% and 45%
same,Population Hoechst High Intensity Objects (%),[4],9% and 11%
same,Population Membrane Permeable-Phenotype (%),[4],11% and 2%
same,Population Mitochondria Different-Phenotype (%),[4],5% and 0%
same,Population Mitotic Cells (%),[4],5% and 0%
same,Population Normal (%),[4],90% and 88%
same,Population Pyknosed Nuclei (%),[4],10% and 22%
same,Population Tubulin-Different-Phenotype (%),[4],6% and 2%
same,Total Cell Count,[4],195 and 96
same,Population Apoptotic (%),[5],87% and 92%
same,Population Fragmented Nuclei (%),[5],24% and 18%
same,Population Healthy Nuclei (%),[5],66% and 72%
same,Population Hoechst High Intensity Objects (%),[5],0%
same,Population Membrane Permeable-Phenotype (%),[5],9% and 4%
same,Population Mitochondria Different-Phenotype (%),[5],5% and 3%
same,Population Mitotic Cells (%),[5],12% and 7%
same,Population Normal (%),[5],99%
same,Population Pyknosed Nuclei (%),[5],9%
same,Population Tubulin-Different-Phenotype (%),[5],4% and 2%
same,Total Cell Count,[5],333 and 150
same,Population Apoptotic (%),[6],92% and 94%
same,Population Fragmented Nuclei (%),[6],41% and 36%
same,Population Healthy Nuclei (%),[6],44% and 40%
same,Population Hoechst High Intensity Objects (%),[6],10% and 17%
same,Population Membrane Permeable-Phenotype (%),[6],15% and 24%
same,Population Mitochondria Different-Phenotype (%),[6],8% and 13%
same,Population Mitotic Cells (%),[6],7% and 5%
same,Population Normal (%),[6],89% and 82%
same,Population Pyknosed Nuclei (%),[6],14% and 23%
same,Population Tubulin-Different-Phenotype (%),[6],10% and 13%
same,Total Cell Count,[6],215 and 87
CN[C@@H](C)C(=O)N[C@H](C(=O)N1CCC[C@H]1C(=O)Nc1snnc1-c1ccccc1)C1CCCCC1 [GDC-0152],Population Apoptotic (%),[1],60% and 89%
same,Population Fragmented Nuclei (%),[1],25% and 21%
same,Population Healthy Nuclei (%),[1],61% and 60%
same,Population Hoechst High Intensity Objects (%),[1],5% and 11%
same,Population Membrane Permeable-Phenotype (%),[1],51% and 50%
same,Population Mitochondria Different-Phenotype (%),[1],24% and 38%
same,Population Normal (%),[1],94% and 88%
same,Population Pyknosed Nuclei (%),[1],13% and 17%
same,Population Tubulin-Different-Phenotype (%),[1],47% and 52%
same,Total Cell Count,[1],176 and 121
same,Population Apoptotic (%),[2],72% and 70%
same,Population Fragmented Nuclei (%),[2],39% and 18%
same,Population Healthy Nuclei (%),[2],44% and 65%
same,Population Hoechst High Intensity Objects (%),[2],4% and 5%
same,Population Membrane Permeable-Phenotype (%),[2],65% and 73%
same,Population Mitochondria Different-Phenotype (%),[2],61% and 70%
same,Population Mitotic Cells (%),[2],27% and 29%
same,Population Normal (%),[2],95% and 94%
same,Population Pyknosed Nuclei (%),[2],16% and 15%
same,Population Tubulin-Different-Phenotype (%),[2],76% and 91%
same,Total Cell Count,[2],208 and 114
same,Population Apoptotic (%),[3],72% and 85%
same,Population Fragmented Nuclei (%),[3],21% and 34%
same,Population Healthy Nuclei (%),[3],55% and 44%
same,Population Hoechst High Intensity Objects (%),[3],5% and 8%
same,Population Membrane Permeable-Phenotype (%),[3],20% and 25%
same,Population Mitochondria Different-Phenotype (%),[3],18% and 28%
same,Population Mitotic Cells (%),[3],27% and 14%
same,Population Normal (%),[3],94% and 91%
same,Population Pyknosed Nuclei (%),[3],23% and 21%
same,Population Tubulin-Different-Phenotype (%),[3],19% and 27%
same,Total Cell Count,[3],196 and 144
same,Population Apoptotic (%),[4],68% and 92%
same,Population Fragmented Nuclei (%),[4],36% and 20%
same,Population Healthy Nuclei (%),[4],43% and 40%
same,Population Hoechst High Intensity Objects (%),[4],3% and 10%
same,Population Membrane Permeable-Phenotype (%),[4],53% and 59%
same,Population Mitochondria Different-Phenotype (%),[4],59% and 65%
same,Population Normal (%),[4],96% and 89%
same,Population Pyknosed Nuclei (%),[4],20% and 38%
same,Population Tubulin-Different-Phenotype (%),[4],59% and 81%
same,Total Cell Count,[4],220 and 121
same,Population Apoptotic (%),[5],93% and 88%
same,Population Fragmented Nuclei (%),[5],35%
same,Population Healthy Nuclei (%),[5],32% and 30%
same,Population Hoechst High Intensity Objects (%),[5],8%
same,Population Membrane Permeable-Phenotype (%),[5],16% and 38%
same,Population Mitochondria Different-Phenotype (%),[5],12% and 17%
same,Population Mitotic Cells (%),[5],6% and 11%
same,Population Normal (%),[5],91%
same,Population Pyknosed Nuclei (%),[5],32% and 34%
same,Population Tubulin-Different-Phenotype (%),[5],9% and 27%
same,Total Cell Count,[5],246 and 170
same,Population Apoptotic (%),[6],100% and 98%
same,Population Fragmented Nuclei (%),[6],47% and 45%
same,Population Healthy Nuclei (%),[6],22% and 8%
same,Population Hoechst High Intensity Objects (%),[6],11% and 14%
same,Population Membrane Permeable-Phenotype (%),[6],39% and 80%
same,Population Mitochondria Different-Phenotype (%),[6],39% and 50%
same,Population Mitotic Cells (%),[6],0% and 1%
same,Population Normal (%),[6],88% and 85%
same,Population Pyknosed Nuclei (%),[6],29% and 45%
same,Population Tubulin-Different-Phenotype (%),[6],43% and 80%
same,Total Cell Count,[6],246 and 138
